Bioassay records as filed in PubChem.
The list is not random: actives were taken first. Their share in the collection is about 29%.
tolC growth inh: growth inhibitors of E. coli tolC mutant, primary screen, strain BW25113 ΔtolC::kan, 384-well | OD615 | growth inhibition, % at 10 µM (by protocol) | hit rate 2.2% among 65,000 | AID 573, 2007;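 active = growth inhibition at or above a cutoff equal to the mean over every tested compound plus 3 SD, cut at about 60% in these data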;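 note: growth measured after 20 h incubation at 37 °C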
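Test system: tolC-deleted E. coli BW25113; medium: LB with kanamycin 50 µg/mL; compound: single-point testing at 10 µM; incubation: 20 h compound exposure of bacteria at 37 °C; signal: OD at 615 nm; evaluation: growth inhibition in percent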
Ecoli WT expand: growth inhibitors of wild-type E. coli, primary screen, strain BW25113, expanded library, OD600 | OD600 absorbance | growth inhibition, % at 100 µM | hit rate 0.15% among 98,000 | AID 710, 2007;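 active = growth inhibition above about 50% at one test dose, limit read from the data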;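 note: growth measured after 20 h incubation at 37 °C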
CYP2C19 activ: human CYP2C19 activators, primary screen, biochemical, luminescence; Cytochrome P450 2C19 (Homo sapiens), P33261; recombinant CYP2C19, luciferin-H EGE luminescence; stronger effect = higher value; 0 = fully inhibited enzyme, 1 = untreated enzyme; activation factor at 5 µM; 96,000 tested, under 10 active; AID 1025, 2008;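 active = activation factor of at least 2 at 5 µM in the primary screen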
Target sequence (P33261 whole entry, looked up): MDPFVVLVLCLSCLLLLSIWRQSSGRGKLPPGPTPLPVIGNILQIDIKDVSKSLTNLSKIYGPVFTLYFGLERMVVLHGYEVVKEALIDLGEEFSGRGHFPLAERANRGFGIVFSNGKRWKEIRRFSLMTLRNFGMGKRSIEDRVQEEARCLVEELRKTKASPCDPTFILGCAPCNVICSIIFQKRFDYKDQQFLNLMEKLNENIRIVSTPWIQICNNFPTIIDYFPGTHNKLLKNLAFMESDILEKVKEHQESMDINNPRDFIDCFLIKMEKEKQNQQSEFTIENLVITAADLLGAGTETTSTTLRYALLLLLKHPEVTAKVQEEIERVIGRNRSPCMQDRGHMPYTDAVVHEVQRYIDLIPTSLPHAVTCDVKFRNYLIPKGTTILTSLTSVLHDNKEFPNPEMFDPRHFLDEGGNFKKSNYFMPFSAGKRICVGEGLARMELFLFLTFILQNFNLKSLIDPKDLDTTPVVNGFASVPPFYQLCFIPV
CYP2C9 inh: blockers of cytochrome P450 2C9 activity – biochemical, luminescence, ADME assay, primary screen; P11712; CYP2C9 Supersomes, luciferin-H conversion; inhibition, % at 5 µM; hit rate 20% among 96,000;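 active = blocking of liver enzyme CYP2C9 beyond about 50% at 5 µM, limit read from the data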
CYP2C19 inh: blockers of cytochrome P450 2C19 activity – biochemical, luminescence, ADME assay, primary screen; P33261; CYP2C19 Supersomes, luciferin-H EGE luminescence, 30 min; inhibition, % at 5 µM; hit rate 21% among 96,000; AID 778, 2007;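 active = CYP2C19 inhibition above a set limit at 5 µM in the primary screen, cut at about 50% in these data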
CYP2C9 act: human CYP2C9 activators, primary screen, biochemical, luminescence | activation factor at 5 µM | recombinant CYP2C9, luciferin-H conversion; stronger effect = higher value; factor 1 = untreated enzyme, 0 = blocked | hit rate 1.4% among 96,000 | Cytochrome P450 2C9 (Homo sapiens), P11712 | AID 1024, 2008;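 active = activation factor of 2 or more for CYP2C9 at a 5 µM dose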
Of the large screens only hits and unclear results are named; the others gave an inactive call.

O=C(Nc1nccs1)C1CCCN1S(=O)(=O)c1ccc(F)cc1 (stereo not given)	CYP2C9 inh 62
CCc1c(C)c2ccc(OCC(=O)OC)cc2oc1=O	CYP2C19 inh 59
CCOC(=O)C1(C(=O)OCC)CC1c1ccccc1 (stereo not given)	none (no result: tolC growth inh)
CC1C(O)=C(c2nc3ccccc3[nH]2)C(=N)N1c1ccccc1 (stereo not given)	none
O=C(Nc1cccc(Cl)c1)c1ccncc1	CYP2C19 inh 67.6
COc1ccc(CCNS(=O)(=O)c2cccc(C)c2)cc1OC	CYP2C9 inh 89.0, CYP2C19 inh 97.5 (no result: tolC growth inh)
O=C1CSC(=S)N1CC1CCCO1 (stereo not given)	none
CC(C)C(c1nnnn1C1CCCC1)N(C)C1CCCCC1 (stereo not given)	CYP2C9 inh 51.2
O=C1c2ccccc2C(=O)N1CC1c2ccccc2CCN1S(=O)(=O)c1cnc[nH]1 (stereo not given)	CYP2C9 inh 97, CYP2C19 inh 78
N#Cc1c(-c2ccco2)cc(-c2ccccn2)nc1N	none
CCCCOc1ccccc1NC(=O)CSc1nnnn1C(C)(C)C	CYP2C9 inh 73.5, CYP2C19 inh 56.1
Cc1c(C(=O)OCC(C)C)[nH]c2c1C(=O)CC(c1ccco1)C2 (stereo not given)	none
Cc1ccc(-c2cc(C(F)(F)F)n3ncc(C(=O)NCc4ccco4)c3n2)cc1	CYP2C9 inh 54
COc1ccccc1-n1c(C)nnc1SCC(=O)Nc1cccc(C(C)=O)c1	none
CCCCC(=O)Nc1cc(NC(=O)CCCC)cc(C(=O)O)c1	none
COc1cc2c(cc1OC)-c1nnc(C)n1C(C)(C)C2	none
COC(=O)c1nn2c(C(F)(F)F)cc(-c3ccc(Br)o3)nc2c1Br	none (no result: Ecoli WT expand)
COc1ccc(Oc2c(Cl)cnn(-c3ccc(C)cc3)c2=O)cc1	none (no result: tolC growth inh)
CCN1C(=O)c2cccc3c(S(=O)(=O)Nc4c(C)n(C)n(-c5ccccc5)c4=O)ccc1c23	CYP2C9 inh 58
Cn1c(SCC(=O)Nc2cccc3ccccc23)nc(O)cc1=O	none
CCN(CC)CCOC(=O)c1cccc(Br)c1	none
CC1(C)CC2(CCO1)N1CC3(C)CN2CC(C)(C1)C3O (stereo not given)	CYP2C9 inh 51.8
CC(C)NS(=O)(=O)c1ccc(CCC(=O)Nc2cc(Cl)ccc2Oc2ccccc2)cc1	CYP2C9 inh 67 (no result: tolC growth inh)
COc1ccc(-n2nnc3c(SCC(=O)NCC4CCCO4)ncnc32)cc1 (stereo not given)	none
CCC(Sc1nc2sc(C(=O)OC)c(C)c2c(=O)n1N)C(=O)NCC1CCCO1 (stereo not given)	CYP2C9 inh 93.3, CYP2C19 inh 93.9
C=CCN(C(=O)CCC(=O)O)C1CC(=O)N(c2ccc(OCCC)cc2)C1=O (stereo not given)	none
O=C(COc1ccc(S(=O)(=O)NC2CCCCC2)cc1)N1CCN(c2cccc(Cl)c2)CC1	none (no result: tolC growth inh)
C/C(N)=C(/C#N)C(=O)CSc1nnc(NC(C)C)s1	CYP2C19 inh 56
Clc1ss/c(=N\c2ccccn2)c1Cl	none
CCn1c(SCC(=O)C(C)(C)C)nnc1-c1ccccc1OC	none
Cc1ccc(-n2nnc3c(=O)n(Cc4cccc(C)c4)cnc32)cc1	none
CCn1c(CSc2nc3ccccc3s2)nnc1SCC(N)=O	none (no result: tolC growth inh)
O=C(O)CCc1cc(I)c(Oc2ccc(O)c(I)c2)c(I)c1	none (no result: Ecoli WT expand, CYP2C19 activ, CYP2C9 inh, CYP2C19 inh, CYP2C9 act)
CCC(CC)NC(=O)CSc1nnc(-c2ccc(OC)cc2)n1C(C)C	none (no result: tolC growth inh)
Cc1ccccc1-n1nnnc1SC1CCOC1=O (stereo not given)	CYP2C19 inh 59, CYP2C9 act 2.2
CSc1ccccc1N=Cc1nc(-c2ccccc2)oc1O	CYP2C19 inh 68.2
CS(=O)(=O)N(CC(=O)Nc1ccc2c(c1)OCO2)c1ccccc1	none
COc1ccccc1-c1nnc2sc(-c3cc4ccccc4o3)nn12	none
Cc1ccccc1Nc1nc(Nc2ccccc2C)nc(SC2=NCCS2)n1	CYP2C9 inh 76.8, CYP2C19 inh 54.2 (no result: tolC growth inh)
CCOC(=O)c1[nH]c(COC(=O)C2CC(=O)N(Cc3ccccc3)C2)c(C(=O)OCC)c1C (stereo not given)	CYP2C9 inh 59.5
Cc1ccc(NN2C(=O)C=C(c3ccc(Cl)cc3)C2=O)cc1	CYP2C9 inh 55.6 (no result: tolC growth inh)
O=C(NNC(=O)c1ccc(O)cc1O)c1ccc(Cl)cc1	CYP2C9 act 2 (no result: tolC growth inh)
Nc1sccc1C(=O)c1ccccc1	none
Cc1ccc(C(=O)OCCN2CCN(c3ncc(C(F)(F)F)cc3Cl)CC2)cc1	none (no result: tolC growth inh)
Cc1c(CN2CCN(c3cccc(C(F)(F)F)c3)CC2)c(=O)n(-c2ccccc2)n1C	none
Cc1cc2ccccc2nc1SCC(=O)N1c2ccccc2CC1C (stereo not given)	none (no result: tolC growth inh)
COc1ccc(-c2cc(C(=O)Oc3ccc([N+](=O)[O-])cc3)c3ccccc3n2)cc1	none (no result: tolC growth inh)
O=C(OCC(=O)N1CCN(c2ccccc2)CC1)c1ccccn1	none
CC(C)c1ccc(OC(=O)NCCO)cc1	none
CCC(=O)N1CCc2cc(OC)c(OC)cc2C1COc1ccc(C(=O)OC)cc1 (stereo not given)	CYP2C19 inh 60
Cc1nnc(NC(=O)CSc2nnnn2Cc2ccccc2)s1	CYP2C9 inh 86
CC(C)(C)C(=O)C(CO)(Oc1ccc(Cl)cc1)n1cncn1 (stereo not given)	CYP2C9 inh 76.7, CYP2C19 inh 92.8
Cc1ccc(C(=O)c2coc3ccc(O)c(CN4CCN(C)CC4)c23)cc1	CYP2C19 inh 78
CCCCN1C(=O)c2ccc(C(=O)NC3=NCCS3)cc2C1=O	CYP2C9 inh 72
Cc1cc2oc(=O)cc(COC(=O)c3n[nH]c4ccccc34)c2cc1C	CYP2C9 inh 76 (no result: tolC growth inh)
CCCCNC(=O)c1cc2c(=O)n3cccc(C)c3nc2n(Cc2ccccc2)c1=N	CYP2C9 inh 64.4
CCOC(=O)c1cc(-c2ccccc2)sc1NC(=O)CSc1nnnn1C	none
Cc1cc(/C=N/n2cnnc2)c(C)n1-c1ccccc1	CYP2C9 inh 73, CYP2C19 inh 100 (no result: tolC growth inh)
Cn1c(Cl)c(/C=N/OC(=O)c2ccccc2Cl)c2ccccc21	none (no result: tolC growth inh)
C=CCNC1=C(Cl)C(=O)N(c2cccc(Cl)c2Cl)C1=O	CYP2C19 inh 90.2 (no result: tolC growth inh)
Cc1ccccc1CS(=O)(=O)CCC(=O)NCc1ccccn1	none
Cc1cc2ncn(-c3ncnc4sc5c(c34)CCCC5)c2cc1C	CYP2C9 inh 65.9, CYP2C19 inh 82.8 (no result: tolC growth inh)
Clc1ccc(OCc2nc(-c3ccccn3)no2)c(Br)c1	none
